# Measurements reported in ChEMBL document CHEMBL1125154, “An approach to trapping gamma-glutamyl radical intermediates proposed for vitamin K dependent carboxylase: alpha,beta-methyleneglutamic acid” (1990).
# Assays:
# [1] = organism: Rattus norvegicus; assay: Epoxide formation after incubation at 17 degree Celsius for 60 min (compounds tested the ratio of 5 mM 19 and 0.5 mM 20); type: functional
# Outline: (§1)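 Microsomes came from vitamin K deficient rats dosed with 1 mg phylloquinone (ic) 15 min before killing. Incubation ran at 17 °C for 60 min, with the analogue at 5 mM and/or the Glu-site substrate at 0.5 mM. To extract, 0.5 mL of mix was quenched with 2 volumes of 3:2 2-propanol–hexane, vortexed, held 15 min at 4 °C, and centrifuged. The hexane layer was dried under N₂ and epoxide reported as nmol. Values are mean ± SD of four values.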
# [2] = organism: Rattus norvegicus; assay: Epoxide formation was determined at a concentration of 0.5 mM incubation at 17 degree Celsius for 60 minutes; type: functional; outline: as §1
# [3] = molecular target: T1, Vitamin K-dependent gamma-carboxylase (Rattus norvegicus) (UniProt O88496); assay: Inhibition of Vitamin K-dependent gamma-carboxylase was determined at a concentration of 1 mM, incubations were at 17 degree Centigrade for 30 minutes
# T1 sequence (whole entry): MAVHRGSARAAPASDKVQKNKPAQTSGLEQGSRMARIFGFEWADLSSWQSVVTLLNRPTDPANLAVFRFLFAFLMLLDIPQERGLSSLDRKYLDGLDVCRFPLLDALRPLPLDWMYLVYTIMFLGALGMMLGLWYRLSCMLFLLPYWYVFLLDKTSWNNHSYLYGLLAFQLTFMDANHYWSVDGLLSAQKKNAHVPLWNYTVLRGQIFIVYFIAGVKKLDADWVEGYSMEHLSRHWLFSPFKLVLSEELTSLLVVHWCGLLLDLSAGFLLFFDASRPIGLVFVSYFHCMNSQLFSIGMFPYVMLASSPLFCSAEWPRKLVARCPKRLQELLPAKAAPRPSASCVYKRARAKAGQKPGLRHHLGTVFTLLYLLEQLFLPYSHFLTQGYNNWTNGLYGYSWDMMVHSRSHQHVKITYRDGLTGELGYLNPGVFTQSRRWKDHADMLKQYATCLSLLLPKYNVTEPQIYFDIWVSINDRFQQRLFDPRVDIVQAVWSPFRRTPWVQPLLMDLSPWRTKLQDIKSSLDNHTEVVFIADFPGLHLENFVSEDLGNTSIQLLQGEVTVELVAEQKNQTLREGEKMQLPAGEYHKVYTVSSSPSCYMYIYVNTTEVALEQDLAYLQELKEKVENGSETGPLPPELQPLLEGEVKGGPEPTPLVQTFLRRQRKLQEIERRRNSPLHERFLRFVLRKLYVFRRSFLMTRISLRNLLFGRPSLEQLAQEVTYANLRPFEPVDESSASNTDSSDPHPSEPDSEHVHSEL
# Outline: (§2)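 Rat liver microsomes from vitamin K deficient animals were used, following the Wood and Suttie method. Carboxylation was read as ¹⁴CO₂ incorporation into the Glu-site substrate, in dpm. The cyclopropyl analogue was tested at 2 mM, the Glu-site substrate at 1 mM, each alone or combined. Incubation ran at 17 °C for 30 min. Values are mean ± SD of four values.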
# [4] = organism: Rattus norvegicus; assay: Epoxide formation was determined at a concentration 0.5 mM of compound along with 5 mM of 1-tert-Butoxycarbonylamino-2-carboxymethyl-cyclopropanecarboxylic acid benzyl ester; type: functional; outline: as §1
# [5] = molecular target: T1, Vitamin K-dependent gamma-carboxylase (Rattus norvegicus); assay: Inhibition of vitamin K dependent carboxylase was determined at a concentration of 1 mM of compound along with 2 mM of 1-tert-Butoxycarbonylamino-2-carboxymethyl-cyclopropanecarboxylic acid benzyl ester; outline: as §2
# [6] = molecular target: T1, Vitamin K-dependent gamma-carboxylase (Rattus norvegicus); assay: Inhibition of Vitamin K-dependent gamma-carboxylase was determined at a concentration of 0.5 mM, incubations were at 17 degree Celsius for 60 minutes
# [7] = molecular target: T1, Vitamin K-dependent gamma-carboxylase (Rattus norvegicus); assay: Inhibition of vitamin K dependent carboxylase was determined at a concentration of 0.5 mM of compound along with 5 mM of 1-tert-Butoxycarbonylamino-2-carboxymethyl-cyclopropanecarboxylic acid benzyl ester
# Outline: (§3)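 Liver microsomal carboxylase came from vitamin K deficient rats. Activity was taken as ¹⁴CO₂ incorporation into the Glu-site substrate, in dpm. The analogue was present at 5 mM and/or the Glu-site substrate at 0.5 mM. Incubation ran at 17 °C for 60 min. Values are mean ± SD of four values.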
# [8] = molecular target: T1, Vitamin K-dependent gamma-carboxylase (Rattus norvegicus); assay: Inhibition of Vitamin K-dependent gamma-carboxylase was determined at a concentration of 5 mM, incubations were at 17 degree Centigrade for 60 minutes
# [9] = molecular target: T1, Vitamin K-dependent gamma-carboxylase (Rattus norvegicus); assay: Inhibition of Vitamin K-dependent gamma-carboxylase was determined at a concentration of 2 mM, incubations were at 17 degree Celsius for 30 minutes; outline: as §2
# [10] = molecular target: T1, Vitamin K-dependent gamma-carboxylase (Rattus norvegicus); assay: Vitamin K-dependent gamma-carboxylase activity was assayed in liver microsomes prepared from vitamin K deficient rats incubated at 17 degree Celsius for 30 min (compounds tested the ratio of 2 mM 19 and 1 mM 20); settings: Microsome; outline: as §2
# [11] = molecular target: T1, Vitamin K-dependent gamma-carboxylase (Rattus norvegicus); assay: Vitamin K-dependent gamma-carboxylase activity was assayed in liver microsomes prepared from vitamin K deficient rats incubated at 17 degree Celsius for 60 min (compounds tested the ratio of 5 mM 19 and 0.5 mM 20); settings: Microsome; outline: as §3
# [12] = organism: Rattus norvegicus; assay: Compound was evaluated for the epoxide formation at 5 mM incubations were at 17 degree Celsius for 60 minutes; type: functional; outline: as §1
# [13] = molecular target: T1, Vitamin K-dependent gamma-carboxylase (Rattus norvegicus); assay: Vitamin K-dependent gamma-carboxylase activity was assayed in liver microsomes prepared from vitamin K deficient rats incubated at 17 degree Celsius for 60 min; settings: Microsome; outline: as §3
# [14] = molecular target: T1, Vitamin K-dependent gamma-carboxylase (Rattus norvegicus); assay: Vitamin K-dependent gamma-carboxylase activity was assayed in liver microsomes prepared from vitamin K deficient rats incubated at 17 degree Celsius for 30 min; settings: Microsome; outline: as §2
# [15] = organism: Rattus norvegicus; assay: Epoxide formation after incubation at 17 degree Centigrade for 60 min; type: functional; outline: as §1
smiles,measurement,setting,value
CC(C)(C)OC(=O)NC(CCC(=O)O)C(=O)OCc1ccccc1.CC(C)(C)OC(=O)NC1(C(=O)OCc2ccccc2)CC1CC(=O)O (stereo not given) [listing 1 of 2 here],Epoxide formation,[1],6.7 nmol
CC(C)(C)OC(=O)N[C@H](CCC(=O)O)C(=O)OCc1ccccc1,Epoxide formation,[2],7.1 nmol
same,Carboxylase activity,[3],5800 dpm
same,Epoxide formation,[4],6.7 nmol
same,Carboxylase activity,[5],5770 dpm
same,Carboxylase activity,[6],12600 dpm
same,Carboxylase activity,[7],12200 dpm
CC(C)(C)OC(=O)NC1(C(=O)OCc2ccccc2)CC1CC(=O)O (stereo not given) [listing 1 of 2 here],Carboxylase activity,[8],690 dpm
same,Carboxylase activity,[9],300 dpm
CC(C)(C)OC(=O)NC(CCC(=O)O)C(=O)OCc1ccccc1.CC(C)(C)OC(=O)NC1(C(=O)OCc2ccccc2)CC1CC(=O)O (stereo not given) [listing 2 of 2 here],Carboxylase activity,[10],5770 dpm
same,Carboxylase activity,[11],12200 dpm
CC(C)(C)OC(=O)NC1(C(=O)OCc2ccccc2)CC1CC(=O)O (stereo not given) [listing 2 of 2 here],Epoxide formation,[12],5.1 nmol
CC(C)(C)OC(=O)NC(CCC(=O)O)C(=O)OCc1ccccc1 (stereo not given),Carboxylase activity,[13],12600 dpm
same,Carboxylase activity,[14],5800 dpm
same,Epoxide formation,[15],7.1 nmol
